A short description of data set [1]: Displacement of [3H]PbTx-3 from rat brain synaptosome voltage-sensitive sodium channel site 5 after 1 hr by rapid filtration based scintillation counting. The data set is classed as tissue-based. The method, boiled down: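 Rat brain synaptosomes (0.1 mg protein/mL final) were incubated on ice for at least 1 h with about 1.5 nM [3H]-PbTx-3 and competitor (0 to 10 μM). Buffer was HEPES/choline chloride medium, pH 7.4, with 1 mg/mL BSA. Bound label was filtered and counted by scintillation. Apparent Ki came from one-site competition fits, with ≥3 experiments each run in duplicate or triplicate.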
For orientation: Loss of bound radioactivity is the signal in a displacement assay; it reports binding, not function.

Data set [2] has as its system Ovis aries. The experiment in a line: Bronchoconstriction in sheep 1988 asthma model assessed as pulmonary airflow resistance at 10 pg/ml administered through aerosol for 20 breaths by pneumotachography relative to control. The data set is classed as functional.
Data set [3] relates to Gambusia affinis. The experiment in a line: Toxicity in mosquito fish at 25 to 200 nM up to 24 hrs. The data set is classed as organism-based. The settings on record: in vivo, 0.2 µM. The method, boiled down:
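Fish each received 0.2 mL test solution or EtOH vehicle (0.2 mL), giving final water concentrations of 0, 25, 50, 100 or 200 nM. PbTx-2 positive control at 200 nM. Five fish per concentration. Monitored for 24 hours or until death; time of death as mean ± S.E.M., two-way Student's t-test.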

The test system of data set [4] is Ovis aries. The experiment in a line: Bronchoconstriction in sheep 2164 asthma model assessed as pulmonary airflow resistance at 10 pg/ml administered through aerosol for 20 breaths by pneumotachography relative to control. It counts as functional.
In data set [5] the test system is Ovis aries. The experiment in a line: Bronchoconstriction in sheep 2263 asthma model assessed as pulmonary airflow resistance at 10 pg/ml administered through aerosol for 20 breaths by pneumotachography relative to control. The data set is classed as functional.
The subject of data set [6] is Ovis aries. The experiment in a line: Bronchoconstriction in sheep 2297 asthma model assessed as pulmonary airflow resistance at 10 pg/ml administered through aerosol for 20 breaths by pneumotachography relative to control. It counts as functional.
The subject of data set [7] is Ovis aries. The experiment in a line: Bronchoconstriction in sheep asthma model assessed as pulmonary airflow resistance at 10 pg/ml administered through aerosol for 20 breaths by pneumotachography relative to control. The data set is classed as functional.
Data set [8] deals with Gambusia affinis. The experiment in a line: Toxicity in mosquito fish assessed as time required for mortality at 200 nM. It counts as organism-based. The settings on record: in vivo, 0.2 µM. The method, boiled down: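 Fish received 0.2 mL of test solution or an EtOH vehicle in tank water, giving 25-200 nM final. Five fish were used per concentration. Fish were watched for 24 h or until death. Time of death in minutes is given as mean ± S.E.M., compared by t-test.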

We go through five compounds from ChEMBL document CHEMBL1157083, “Characterization of tamulamides A and B, polyethers isolated from the marine dinoflagellate Karenia brevis” (J Nat Prod, 2010).

Broadly, the Ki is a measure of affinity in units of concentration, obtained from inhibition or displacement. A low value points to a stronger hold on the target. In data set [1], `CC(=O)NC[C@@H]1O[C@@H]2C[C@]3(C)O[C@@H]4C=C[C@@H]5O[C@@H]6C=C[C@@H]7O[C@H](/C=C/C=C/C=O)C=C[C@H]7O[C@H]6C[C@H]5O[C@H]4C[C@H]3O[C@H]2C[C@H]1O` [TAMULAMIDE B] yielded an inhibitory constant (Ki) of 210 nM. For the same compound, the Activity was 36% in the data set on Ovis aries [2]; “Non-toxic” in the data set on Gambusia affinis [3]; 34% in the data set on Ovis aries [4]; 37% with Ovis aries [5]; 33% in the data set with Ovis aries [6].
Take `C=C/C=C\CC[C@H]1O[C@H]2CC[C@@]3(C)O[C@H]4[C@@H](O)C[C@@]5(C)O[C@@H](CC/C=C(C)/C(C)=C/C=O)[C@@H](C)C[C@H]5O[C@@H]4C[C@@H]3O[C@@H]2CC[C@@]1(C)O` [BREVENAL]: the inhibition constant (Ki) in data set [1] came to 170 nM. In the data set with Ovis aries [7], the Activity was determined as 4%.
As to `C=C(C=O)C[C@@H]1C[C@H](O)[C@]2(C)O[C@@H]3C[C@@H]4O[C@@H]5C[C@]6(C)O[C@]7(C)CC[C@@H]8O[C@@H]9C[C@]%10(C)O[C@@H]%11C(C)=CC(=O)O[C@H]%11C[C@H]%10O[C@H]9C[C@@H](C)[C@H]8O[C@H]7C[C@H]6O[C@@]5(C)C/C=C\[C@H]4O[C@H]3C[C@H]2O1` [BREVETOXIN B], in data set [1], the Ki amounted to 1.2 nM. For the same compound, the Activity result with Gambusia affinis [8] was “Toxic”; in the data set on Ovis aries [7], 226%.
In data set [1], `CC(=O)NC[C@@H]1O[C@@H]2C[C@]3(C)O[C@@H]4C=C[C@@H]5O[C@@H]6C=C[C@@H]7O[C@H](/C=C/C=C/C=O)C=C[C@H]7O[C@H]6C[C@H]5O[C@@]4(C)C[C@H]3O[C@H]2C[C@H]1O` [TAMULAMIDE A] registered a Ki of 2500 nM. In addition, the Activity in the data set with Ovis aries [2] is reported as 39%; in the data set with Gambusia affinis [3], “Non-toxic”; in the data set with Ovis aries [4], 43%; with Ovis aries [5], 42%; in the data set with Ovis aries [6] it was 34%.
On to `C=C(COC(=O)c1ccc2ccccc2c1)C[C@@H]1C[C@H](O)[C@]2(C)O[C@@H]3C[C@@H]4O[C@@H]5C[C@]6(C)O[C@]7(C)CC[C@@H]8O[C@@H]9C[C@]%10(C)O[C@@H]%11C(C)=CC(=O)O[C@H]%11C[C@H]%10O[C@H]9C[C@@H](C)[C@H]8O[C@H]7C[C@H]6O[C@@]5(C)C/C=C\[C@H]4O[C@H]3C[C@H]2O1`, for which the Activity in the data set with Ovis aries [7] was 0%.
